Experimental data: ChEMBL document CHEMBL4680236, “Design, synthesis and structure-activity relationships of novel 15-membered macrolides: Quinolone/quinoline-containing sidechains tethered to the C-6 position of azithromycin acylides” (Eur J Med Chem, 2020)
Converted amounts (≈) assume the structure as drawn.

Legend:
Type in all cases: functional
Streptococcus pneumoniae [1] = experiment: Antibacterial activity against Erythromycin-susceptible Streptococcus pneumoniae ATCC 49619 assessed as reduction in microbial growth
Streptococcus pneumoniae [2] = experiment: Ratio of MBC to MIC against penicillin-susceptible Streptococcus pneumoniae PU09
Staphylococcus aureus [3] = experiment: Antibacterial activity against MLSB/methicillin/ciprofloxacin-resistant Staphylococcus aureus PU32 harboring ermA gene assessed as reduction in microbial growth
Haemophilus influenzae [4] = experiment: Antibacterial activity against azithromycin-susceptible Haemophilus influenzae ATCC 49247 assessed as reduction in microbial growth
Streptococcus pneumoniae [5] = experiment: Bactericidal activity against Erythromycin-susceptible Streptococcus pneumoniae ATCC 49619
Summary of the method: (§1)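 Bacteria were exposed to 1- to 8-fold MIC of the sample, then transferred to fresh medium without antibacterial. After further incubation, colonies were counted. MBC was taken as the lowest concentration giving a >3 log10 reduction in colony number.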

Streptococcus pneumoniae [6] = experiment: Bactericidal activity against penicillin-susceptible Streptococcus pneumoniae PU09 harboring mef gene
Summary of the method: (§2)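 Bacteria were exposed to 1- to 8-fold their MIC of test sample, then transferred to fresh culture medium without antibacterial compound and incubated for the required time. Colonies were then counted. MBC is the lowest concentration giving a reduction in colony number of >3 Log₁₀.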

Streptococcus pneumoniae [7] = experiment: Antibacterial activity against penicillin-susceptible Streptococcus pneumoniae PU09 harboring mef gene assessed as reduction in microbial growth
Haemophilus influenzae [8] = experiment: Ratio of MBC to MIC against azithromycin-susceptible Haemophilus influenzae ATCC 49247
Staphylococcus aureus [9] = experiment: Ratio of MBC to MIC against MLSB/methicillin/ciprofloxacin-resistant Staphylococcus aureus PU32 harboring ermA gene
Streptococcus pneumoniae [10] = experiment: Antibacterial activity against MLSB-resistant Streptococcus pneumoniae 07P390 harboring ermB gene assessed as reduction in microbial growth
Streptococcus pneumoniae [11] = experiment: Bactericidal activity against MLSB-resistant Streptococcus pneumoniae 07P390 harboring ermB gene assessed as reduction in microbial growth; summary of the method: as §2
Streptococcus pneumoniae [12] = experiment: Ratio of MBC to MIC against Erythromycin-susceptible Streptococcus pneumoniae ATCC 49619
Staphylococcus aureus [13] = experiment: Antibacterial activity against MLSB/methicillin-resistant Staphylococcus aureus 15B196 assessed as reduction in microbial growth
Haemophilus influenzae [14] = experiment: Bactericidal activity against azithromycin-susceptible Haemophilus influenzae ATCC 49247; summary of the method: as §1
Staphylococcus aureus [15] = experiment: Bactericidal activity against MLSB/methicillin/ciprofloxacin-resistant Staphylococcus aureus PU32 harboring ermA gene; summary of the method: as §2
Streptococcus pneumoniae [16] = experiment: Ratio of MBC to MIC against MLSB-resistant Streptococcus pneumoniae 07P390 harboring ermB
Streptococcus pyogenes [17] = experiment: Ratio of MBC to MIC against MLSB-resistant Streptococcus pyogenes 12-206 harboring ermA gene
Staphylococcus aureus [18] = experiment: Bactericidal activity against MLSB/methicillin-resistant Staphylococcus aureus 15B196; summary of the method: as §2
Streptococcus pyogenes [19] = experiment: Bactericidal activity against MLSB-resistant Streptococcus pyogenes 12-206 harboring ermA gene; summary of the method: as §2
Streptococcus pyogenes [20] = experiment: Antibacterial activity against MLSB-resistant Streptococcus pyogenes 12-206 harboring ermA gene assessed as reduction in microbial growth

| Structure (SMILES) | MIC (Streptococcus pneumoniae [1]) [µg/mL] | Ratio (Streptococcus pneumoniae [2]) | MIC (Staphylococcus aureus [3]) [µg/mL] | MIC (Haemophilus influenzae [4]) [µg/mL] | MBC (Streptococcus pneumoniae [5]) [µg/mL] | MBC (Streptococcus pneumoniae [6]) [µg/mL] | MIC (Streptococcus pneumoniae [7]) [µg/mL] | Ratio (Haemophilus influenzae [8]) | Ratio (Staphylococcus aureus [9]) | MIC (Streptococcus pneumoniae [10]) [µg/mL] | MBC (Streptococcus pneumoniae [11]) [µg/mL] | Ratio (Streptococcus pneumoniae [12]) | MIC (Staphylococcus aureus [13]) [µg/mL] | MBC (Haemophilus influenzae [14]) [µg/mL] | MBC (Staphylococcus aureus [15]) [µg/mL] | Ratio (Streptococcus pneumoniae [16]) | Ratio (Streptococcus pyogenes [17]) | MBC (Staphylococcus aureus [18]) [µg/mL] | MBC (Streptococcus pyogenes [19]) [µg/mL] | MIC (Streptococcus pyogenes [20]) [µg/mL] |
| --- | --- | --- | --- | --- | --- | --- | --- | --- | --- | --- | --- | --- | --- | --- | --- | --- | --- | --- | --- | --- |
| CC[C@H]1OC(=O)[C@H](C)[C@@H](OC(=O)Cc2ccccn2)[C@H](C)[C@@H](O[C@@H]2O[C@H](C)C[C@H](N(C)C)[C@H]2O)[C@](C)(OC(=O)CCNC/C=C/c2cnc3ccccc3c2)C[C@@H](C)CN(C)[C@H](C)[C@@H](O)[C@]1(C)O | 0.125 | 1 | 2 | 8 | 0.25 (≈ 0.264 µM) | 2 (≈ 2.11 µM) | 2 | 2 | >8 | 1 | > 8 | 2 | > 256 | 16 (≈ 16.9 µM) | > 16 | >8 |  |  |  |  |
| CC[C@H]1OC(=O)[C@H](C)[C@@H](OC(=O)Cc2cccnc2)[C@H](C)[C@@H](O[C@@H]2O[C@H](C)C[C@H](N(C)C)[C@H]2O)[C@](C)(OC(=O)CCNCCC#Cc2ccc3c(c2)c(=O)c(C(N)=O)cn3C2CC2)C[C@@H](C)CN(C)[C@H](C)[C@H]2OC(=O)O[C@@]21C | 1 | 2 | 64 | 64 | 2 (≈ 1.84 µM) | 8 (≈ 7.37 µM) | 4 | 1 | >4 | 64 | 128 | 2 | > 256 | 64 (≈ 59 µM) | > 256 |  | 2 | > 256 | 64 (≈ 59 µM) | 32 |
| CC[C@H]1OC(=O)[C@H](C)[C@@H](OC(=O)Cc2ccccn2)[C@H](C)[C@@H](O[C@@H]2O[C@H](C)C[C@H](N(C)C)[C@H]2O)[C@](C)(OC(=O)CCN2CCN(c3nc4c(cc3F)c(=O)c(C(N)=O)cn4CC)CC2)C[C@@H](C)CN(C)[C@H](C)[C@@H](O)[C@]1(C)O | 0.5 | 2 | 32 | 8 | 1 (≈ 0.923 µM) | 4 (≈ 3.69 µM) | 2 | 1 | >8 | 64 | 128 | 2 | 256 | 8 (≈ 7.38 µM) | > 256 |  | >8 | > 256 | > 128 | 16 |
| CC[C@H]1OC(=O)[C@H](C)[C@@H](OC(=O)Cc2ccccn2)[C@H](C)[C@@H](O[C@@H]2O[C@H](C)C[C@H](N(C)C)[C@H]2O)[C@](C)(OC(=O)CCNCCCCc2cnc3ccccc3c2)C[C@@H](C)CN(C)[C@H](C)[C@@H](O)[C@]1(C)O | 0.25 | 1 | 4 | 16 | 0.5 (≈ 0.519 µM) | 4 (≈ 4.15 µM) | 4 | 2 | 4 | 8 | 32 | 2 | 256 | 32 (≈ 33.2 µM) | 16 (≈ 16.6 µM) | 4 |  | > 256 |  |  |
| CC[C@H]1OC(=O)[C@H](C)[C@@H](OC(=O)Cc2ccccn2)[C@H](C)[C@@H](O[C@@H]2O[C@H](C)C[C@H](N(C)C)[C@H]2O)[C@](C)(OC(=O)CCNCCC#Cc2ccc3c(c2)c(=O)c(C(N)=O)cn3CC)C[C@@H](C)CN(C)[C@H](C)[C@@H](O)[C@]1(C)O | 0.12 | 1 | 32 | 16 | 0.5 (≈ 0.477 µM) | 2 (≈ 1.91 µM) | 2 | 1 | >8 | 256 | > 256 | 4 | > 256 | 16 (≈ 15.3 µM) | > 256 |  | >8 | > 256 | > 64 | 8 |
| CC[C@H]1OC(=O)[C@H](C)[C@@H](OC(=O)Cc2ccccn2)[C@H](C)[C@@H](O[C@@H]2O[C@H](C)C[C@H](N(C)C)[C@H]2O)[C@](C)(OC(=O)CCNCCCc2cnc3ccccc3c2)C[C@@H](C)CN(C)[C@H](C)[C@@H](O)[C@]1(C)O | 0.062 | 2 | 4 | 16 | 0.062 (≈ 0.0652 µM) | 4 (≈ 4.21 µM) | 2 | 1 | 8 | 2 | 16 | 1 | > 256 | 16 (≈ 16.8 µM) | 32 (≈ 33.7 µM) | 8 |  |  |  |  |
| CC[C@H]1OC(=O)[C@H](C)[C@@H](OC(=O)Cc2ccccn2)[C@H](C)[C@@H](O[C@@H]2O[C@H](C)C[C@H](N(C)C)[C@H]2O)[C@](C)(OC(=O)CCNCCC#Cc2ccc3c(c2)c(=O)c(C(N)=O)cn3C2CC2)C[C@@H](C)CN(C)[C@H](C)[C@H]2OC(=O)O[C@@]21C | 0.5 | 2 | 64 | 64 | 1 (≈ 0.921 µM) | 8 (≈ 7.37 µM) | 4 | 2 | >4 | 64 | 128 | 2 | 128 | 128 (≈ 118 µM) | > 256 |  | 4 | > 256 | 64 (≈ 59 µM) | 16 |
| CC[C@H]1OC(=O)[C@H](C)[C@@H](OC(=O)Cc2ccccn2)[C@H](C)[C@@H](O[C@@H]2O[C@H](C)C[C@H](N(C)C)[C@H]2O)[C@](C)(OC(=O)CCNCCNc2cc3c(=O)c(C(=O)O)cn(C4CC4)c3cc2Cl)C[C@@H](C)CN(C)[C@H](C)[C@@H](O)[C@]1(C)O | 0.25 | 1 | 8 | 16 | 0.25 (≈ 0.23 µM) | 4 (≈ 3.68 µM) | 4 | 2 | >8 | 1 | > 8 | 1 | > 256 | 32 (≈ 29.5 µM) | > 64 | >8 |  |  |  |  |
| CC[C@H]1OC(=O)[C@H](C)[C@@H](OC(=O)Cc2ccccn2)[C@H](C)[C@@H](O[C@@H]2O[C@H](C)C[C@H](N(C)C)[C@H]2O)[C@](C)(OC(=O)CCNCCC#Cc2cncc(C(N)=O)c2)C[C@@H](C)CN(C)[C@H](C)[C@@H](O)[C@]1(C)O | 0.25 | 2 | 16 | 64 | 0.25 (≈ 0.262 µM) | 4 (≈ 4.2 µM) | 2 | 2 | >8 | 128 | > 256 | 1 | > 256 | 128 (≈ 134 µM) | > 128 |  | >8 | > 256 | > 32 | 4 |
